Experimental data as given in ChEMBL document CHEMBL3352463, “Brain-penetrant, orally bioavailable microtubule-stabilizing small molecules are potential candidate therapeutics for Alzheimer's disease and related tauopathies” (J Med Chem, 2014).
Activity calls are given as the source filed them. The calls are words filed in the database; no cut-off is given here.

Legend:
QBI293 [1] = assay: Induction of microtubule stabilization in human QBI293 cells assessed as increase in acetylated alpha-tubulin at 1 uM after 4 hrs by ELISA relative to 0.1 uM treated triazolopyrimidines cevipabulin; format: cell-based
In short: (§1)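 QBI293 cells exposed to compound at 1 μM. Acetylated α-tubulin expressed as fold-change over vehicle-treated cells and over cells given 0.1 μM cevipabulin as positive control. Significance by two-tailed t-test.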

[2] = Drug level in CD1 mouse brain at 5 mg/kg, ip after 1 hr by LC-MS/MS system; format: ADME, organism-based; parameters: dose 5 mg/kg, route intraperitoneal; conditions: read-out: Drug uptake
In short: (§2)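 2-month-old CD1 mice (about 20 g) given 5 mg/kg ip; brain and plasma sampled at 1 h. Hemispheres sonicated in 10 mM ammonium acetate pH 5.7 (1:2 w/v); plasma from EDTA blood spun 4500g, 10 min, 4 °C. Acetonitrile extraction, then UPLC-MS/MS in positive ESI MRM mode. Quantified against spiked standard curves at 0.005–5 μM in matching matrix.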

QBI293 [3] = assay: Induction of microtubule stabilization in human QBI293 cells assessed as increase in acetylated alpha-tubulin at 0.1 uM after 4 hrs by ELISA relative to vehicle treated control; format: cell-based
[4] = Drug level in CD1 mouse plasma at 5 mg/kg, ip after 1 hr by LC-MS/MS system; format: ADME, organism-based; parameters: dose 5 mg/kg, route intraperitoneal; in short: as §2
[5] = Ratio of drug level in brain to plasma in CD1 mouse at 5 mg/kg, ip after 1 hr by LC-MS/MS system
QBI293 [6] = assay: Induction of microtubule stabilization in human QBI293 cells assessed as increase in acetylated alpha-tubulin at 1 uM after 4 hrs by ELISA relative to vehicle treated control; format: cell-based; in short: as §1
[7] = biological target: ATP-dependent translocase ABCB1 (Homo sapiens, UniProt P08183); assay: Inhibition of human P-glycoprotein expressed in NCI/ADR-RES cells assessed as reduction of calcein-AM transport after 20 mins by fluorescence assay; format: cell-based
[8] = Ratio of AUC for drug level in brain to plasma in CD1 mouse at 5 mg/kg, ip after 1 hr by LC-MS/MS system; format: ADME, organism-based; parameters: dose 5 mg/kg, route intraperitoneal; conditions: brain and plasma, read-out: Ratio AUC
In short: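 2-month-old CD1 mice given 5 mg/kg ip; brain hemispheres (homogenized 1:2 w/v in 10 mM ammonium acetate pH 5.7) and EDTA plasma collected over a 16 h time course. Acetonitrile-precipitated supernatants quantified by LC-MS/MS (MRM, positive ESI) with spiked standard curves 0.005–5 μM.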

[9] = Ratio of AUC for free drug level in brain to plasma in CD1 mouse at 5 mg/kg, ip after 1 hr by LC-MS/MS system; format: ADME, organism-based; parameters: dose 5 mg/kg, route intraperitoneal; conditions: brain and plasma
Mus musculus = assay: Induction of microtubule stabilization in wild type mouse assessed as increase in acetylated alpha-tubulin level in brain at 1 mg/kg, ip after 4 to 6 days; format: functional, organism-based; parameters: dose 1 mg/kg
In short: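 Wild-type mice (n = 3 per group) dosed 1 mg/kg ip once daily for 4 or 6 days; acetylated α-tubulin measured in brain homogenates, expressed relative to controls; significance by ANOVA with Dunnett's multiple comparison test.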

[10] = Ratio of drug level in brain to plasma in CD1 mouse at 5 mg/kg, ip after 1 hr by LC-MS/MS system; format: ADME, organism-based; parameters: dose 5 mg/kg, route intraperitoneal; conditions: brain and plasma, read-out: BPR
In short: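 CD1 mice (2 months, about 20 g) dosed 5 mg/kg ip; brain and plasma taken at 1 h. Each extracted with acetonitrile and measured by LC-MS/MS MRM against matrix standard curves (0.005–5 μM). Value is the brain concentration divided by the plasma concentration.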

QBI293 [11] = assay: Induction of microtubule stabilization in human QBI293 cells assessed as increase in acetylated alpha-tubulin at 100 nM after 4 hrs by immunofluorescence assay relative to control; format: cell-based
In short: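 QBI293 cells incubated 4 h with test compound (100 nM), colchicine (1 μM) or no compound; acetylated α-tubulin visualized by immunofluorescence to assess microtubule number/organization.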

[12] = Elimination half life in CD1 mouse plasma at 5 mg/kg, ip after 1 hr by LC-MS/MS system; format: ADME, organism-based; parameters: dose 5 mg/kg, route intraperitoneal; conditions: read-out: beta t1/2 (converted)
In short: (§3)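 Female? no—2-month-old CD1 mice (20 g average) given 5 mg/kg ip; plasma (EDTA blood, centrifuged 4500g, 10 min, 4 °C) and brain hemispheres (homogenized in 10 mM ammonium acetate pH 5.7) sampled over 16 h. Acetonitrile extraction, LC-MS/MS by MRM against spiked standard curves (0.005–5 μM). Half-life from elimination rate constant, slope of ln concentration vs time at 4, 8 and 16 h.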

[13] = Elimination half life in CD1 mouse brain at 5 mg/kg, ip after 1 hr by LC-MS/MS system; format: ADME, organism-based; parameters: dose 5 mg/kg, route intraperitoneal; conditions: read-out: beta t1/2 (converted); in short: as §3

Chain of ATP-dependent translocase ABCB1 (P08183 whole entry): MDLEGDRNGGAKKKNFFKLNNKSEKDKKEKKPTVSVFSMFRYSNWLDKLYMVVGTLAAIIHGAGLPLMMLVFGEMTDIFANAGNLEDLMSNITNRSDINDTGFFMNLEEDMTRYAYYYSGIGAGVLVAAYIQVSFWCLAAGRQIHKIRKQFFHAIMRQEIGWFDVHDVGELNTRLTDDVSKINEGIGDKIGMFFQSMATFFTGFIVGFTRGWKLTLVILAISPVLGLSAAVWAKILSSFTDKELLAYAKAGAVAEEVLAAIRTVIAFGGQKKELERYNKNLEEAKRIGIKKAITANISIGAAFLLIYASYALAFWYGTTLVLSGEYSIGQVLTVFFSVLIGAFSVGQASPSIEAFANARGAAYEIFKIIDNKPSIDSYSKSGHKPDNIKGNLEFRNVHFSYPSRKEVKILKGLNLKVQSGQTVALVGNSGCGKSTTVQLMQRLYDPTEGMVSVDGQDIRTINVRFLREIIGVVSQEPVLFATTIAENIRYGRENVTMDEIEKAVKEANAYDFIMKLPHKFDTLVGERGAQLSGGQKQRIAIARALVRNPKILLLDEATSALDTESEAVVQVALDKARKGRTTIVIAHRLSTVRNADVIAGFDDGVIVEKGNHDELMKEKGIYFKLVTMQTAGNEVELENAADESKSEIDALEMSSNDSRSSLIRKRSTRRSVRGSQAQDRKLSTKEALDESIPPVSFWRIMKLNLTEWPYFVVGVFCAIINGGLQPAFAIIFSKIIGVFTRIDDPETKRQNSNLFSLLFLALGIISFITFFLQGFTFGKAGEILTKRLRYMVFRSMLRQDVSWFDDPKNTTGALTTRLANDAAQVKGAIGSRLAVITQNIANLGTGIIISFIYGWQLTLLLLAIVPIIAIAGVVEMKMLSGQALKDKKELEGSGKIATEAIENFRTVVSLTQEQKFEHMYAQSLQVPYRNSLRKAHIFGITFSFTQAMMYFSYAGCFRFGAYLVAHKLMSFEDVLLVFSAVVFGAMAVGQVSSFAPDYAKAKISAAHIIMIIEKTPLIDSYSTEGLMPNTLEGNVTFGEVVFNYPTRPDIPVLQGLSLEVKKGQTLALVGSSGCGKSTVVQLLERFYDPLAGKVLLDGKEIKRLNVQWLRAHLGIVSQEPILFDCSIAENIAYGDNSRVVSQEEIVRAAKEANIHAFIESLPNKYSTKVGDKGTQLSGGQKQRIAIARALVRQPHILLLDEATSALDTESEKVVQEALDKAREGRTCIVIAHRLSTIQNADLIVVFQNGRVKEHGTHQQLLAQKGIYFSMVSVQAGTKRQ

SMILES | fold change (FC) (QBI293 [1]) | concentration at 1 h [2] [nM] | concentration at 1 h [4] [nM] | BPR [5] | fold change (FC) (QBI293 [6]) | further results
C[C@H](Nc1c(-c2c(F)cc(OCCCN)cc2F)c(Cl)nc2ncnn12)C(F)(F)F | 3.4 | 40 | 1300 | 0.03 | 26.5 | fold change (FC) (QBI293 [3]): 4.2
C[C@H](Nc1c(-c2c(F)cc(OCCCNCC(F)(F)F)cc2F)c(Cl)nc2ncnn12)C(F)(F)F | 0.6 | 230 | 160 | 1.5 | 2.1 | –
C[C@H](Nc1c(-c2c(F)cc(OCCCCl)cc2F)c(Cl)nc2ncnn12)C(F)(F)F | – | 160 | 178 | 0.88 | 1.2 | –
COc1ccccc1N1CCN(C(=O)c2cc(=O)c3cc(C)cc(C)c3o2)CC1 | – | – | – | – | 0.9 | –
Fc1cc(F)c(-c2c(Cl)nc(-c3cnccn3)nc2NCC(F)(F)F)c(F)c1 | – | – | – | – | 1.5 | –
CC(=O)N(C)CCCOc1cc(F)c(-c2c(Cl)nc3ncnn3c2N[C@@H](C)C(F)(F)F)c(F)c1 | – | 20 | 200 | 0.15 | 1.3 | –
C[C@H](Nc1c(-c2c(F)cc(OCCCF)cc2F)c(Cl)nc2ncnn12)C(F)(F)F | – | – | – | – | 1.4 | –
CC(C)c1cccc(C(C)C)c1N1C(=O)c2ccc(O)cc2C1=O | – | – | – | – | 1 | –
Cc1nnc(Cl)c(-c2c(F)cc(F)cc2F)c1-c1ccc(Cl)cc1 | – | – | – | – | 1.5 | –
CC(=O)NCCCOc1cc(F)c(-c2c(Cl)nc3ncnn3c2N[C@@H](C)C(F)(F)F)c(F)c1 | 1.5 | – | – | – | 4.5 | –
C[C@H](Nc1c(-c2c(F)cc(OCCCN(C)C)cc2F)c(Cl)nc2ncnn12)C(F)(F)F | 1.3 | 1300 | 4900 | – | 9.1 | fold change (FC) (QBI293 [3]): 2; inhibition (INH) [7]: Not Active; Kp at 1 h [8]: 0.37; Kp uu at 1 h [9]: 0.09; Activity (Mus musculus): Active
C[C@H](Nc1c(-c2c(F)cc(OCCCNc3ccccc3)cc2F)c(Cl)nc2ncnn12)C(F)(F)F | – | 120 | 75 | 1.6 | 1 | –
C[C@H](Nc1nc(-c2cnccn2)nc(Cl)c1-c1c(F)cc(OCCCN(C)C)cc1F)C(F)(F)F | 0.5 | 860 | 2500 | 0.35 | 4.1 | –
C[C@H](Nc1c(-c2c(F)cc(OCCCN3CCOCC3)cc2F)c(Cl)nc2ncnn12)C(F)(F)F | 1.2 | 600 | 1200 | 0.49 | 4.1 | –
CN(C)CCCOc1cc(F)c(-c2c(Cl)nc(-c3ccccn3)nc2NCC(F)(F)F)c(F)c1 | – | – | – | – | 0.9 | –
COc1ccc(CCN(C)CCCC(C#N)(c2ccc(OC)c(OC)c2)C(C)C)cc1OC (configuration not stated) | – | – | – | – | – | inhibition (INH) [7]: Active
NS(=O)(=O)c1ccc(NC(NC(=O)c2ccc(Br)cc2)C(Cl)(Cl)Cl)cc1 (configuration not stated) | – | – | – | – | 1 | –
C[C@H](Nc1c(-c2c(F)cc(OCCCNC(=O)C(C)(C)C)cc2F)c(Cl)nc2ncnn12)C(F)(F)F | 0.7 | 170 | 1500 | – | 2.4 | Kp at 1 h [10]: 0.12
C[C@H](Nc1c(-c2c(F)cc(F)cc2F)c(Cl)nc2ncnn12)C(F)(F)F | 0.4 | 2400 | 2800 | 0.8 | 1.3 | –
C[C@H](Nc1c(-c2c(F)cc(OCCCO)cc2F)c(Cl)nc2ncnn12)C(F)(F)F | 1.2 | 78 | 29 | 2.8 | 10.1 | –
CNCCCOc1cc(F)c(-c2c(Cl)nc3ncnn3c2N[C@@H](C)C(F)(F)F)c(F)c1 [CEVIPABULIN] | – | 92 | 2500 | 0.037 | – | Activity (QBI293 [11]): Active; inhibition (INH) [7]: Not Active
CC(C)Nc1c(-c2c(F)cc(F)cc2F)c(Cl)nc2nccnc12 | – | – | – | – | 1 | –
C/C1=C/C[C@@H](/C(C)=C/c2csc(C)n2)OC(=O)C[C@H](O)C(C)(C)C(=O)[C@H](C)[C@@H](O)[C@@H](C)CCC1 [EPOTHILONE D] | – | – | – | – | – | Activity (QBI293 [11]): Active; inhibition (INH) [7]: Active
Cc1nnc(Cl)c(-c2c(F)cc(F)cc2F)c1-c1ccc(Cl)s1 | – | – | – | – | 1.3 | –
Fc1cc(F)c(-c2c(Cl)nc(-c3ccccn3)nc2NCC(F)(F)F)c(F)c1 | – | – | – | – | 1.6 | –
CC(C)Nc1nc2nccnc2c(Cl)c1-c1c(F)cc(F)cc1F | – | – | – | – | 1 | –
C[C@H](Nc1nc(-c2ccccn2)nc(Cl)c1-c1c(F)cc(F)cc1F)C(F)(F)F | 0.9 | 1500 | 4300 | – | 4.2 | –
C[C@H](Nc1nc(-c2cnccn2)nc(Cl)c1-c1c(F)cc(F)cc1F)C(F)(F)F | 0.9 | 2900 | 5000 | – | 2.7 | half-life [12]: 15 h; half-life [13]: 15 h; inhibition (INH) [7]: Not Active; Kp at 1 h [8]: 0.72; Kp uu at 1 h [9]: 1.7; Activity (Mus musculus): Active
